# Measured values gathered from unrelated publications.
# Target: Serine/threonine-protein kinase PLK2 (PLK2, Homo sapiens, UniProt Q9NYY3)
Compound,observed,method,concentration,remaining binding [%]
O=C(NCCCN1CCOCC1)c1ccc(Nc2nccc(-c3cc4ccccc4s3)n2)cc1,binding,competition with immobilised ligand,1 µM,44
C[C@@H]1CN(c2cc(-c3n[nH]c4ccc(OC5(C)CC5)cc34)ncn2)C[C@H](C)O1,cell-free assay,competition with immobilised ligand,0.1 µM,76
N[C@H]1CCN(c2nccc(-c3cnn4ncccc34)n2)C1,binding,,1 µM,71
FC(F)(F)Oc1cccc(-c2cnc3ccc(-c4ccncc4)nn23)c1,cell-free assay,competition with immobilised ligand,5 µM,77
CNC(=O)[C@@H]1CC[C@@H](n2c(-c3ccc4cnccc4c3)nc3ccc(C(=O)NCc4cccc(C(N)=O)c4)cc32)C1,binding,competition with immobilised ligand,1 µM,96
CN(CCCC(F)(F)F)c1nccc(-c2cnn3ncccc23)n1,binding,,1 µM,99
CS(=O)(=O)NCC[C@H](NC(=O)c1cncc2c1cnn2-c1ccc(F)cc1)c1ccnc(S(C)(=O)=O)c1,cell-free assay,competition with immobilised ligand,1 µM,100
C[C@H]1CCN(c2nccc(-c3cnn4ncccc34)n2)C1,binding,,1 µM,91
C[C@@H]1CN(c2cc(-c3nn(C)c4ccc(OC5(C)CC5)cc34)ncn2)C[C@H](C)O1,cell-free assay,competition with immobilised ligand,1 µM,68
Nc1ncc2c(n1)-c1c([nH]c3ccc(C#CC4CC4)cc13)CCCC2,binding,competition with immobilised ligand,1 µM,91
CC1CCCN1c1nccc(-c2cnn3ncccc23)n1 (centres unmarked),binding,,1 µM,100
O=C(Nc1c[nH]nc1C(=O)NC1CCNCC1)c1cc(F)cc(F)c1,binding,competition with immobilised ligand,1 µM,92
NS(=O)(=O)c1cc(NC(=O)C2(c3ccccc3Cl)CC2)ccc1Oc1cccc(Cl)c1,cell-free assay,competition with immobilised ligand,1 µM,84
F[C@@H]1CCN(c2nccc(-c3cnn4ncccc34)n2)C1,binding,,1 µM,100
O=C(NCCCN1CCOCC1)c1ccc(Nc2ncc(Cl)c(-c3ccc(Cl)s3)n2)cc1,binding,competition with immobilised ligand,1 µM,5.9
FC(F)(F)c1ccc2c(c1)nc(-c1cccnc1)n2C1CC1,cell-free assay,competition with immobilised ligand,1 µM,94
COc1ccnn2ncc(-c3ccnc(N(C)C)n3)c12,binding,,1 µM,93
COc1ncc2cc3ccccc3nc2c1C#N,cell-free assay,competition with immobilised ligand,5 µM,45
CN(C)CC#Cc1ccc(OCCCc2sc(N3CCc4cccc(C(=O)Nc5nc6ccccc6s5)c4C3)nc2C(=O)O)c(F)c1,cell-free assay,competition with immobilised ligand,1 µM,94
Cc1cnc(Nc2ccc(C(=O)N3CCC(N4CCCC4)CC3)cc2)nc1-c1cc2ccccc2s1,binding,competition with immobilised ligand,1 µM,52
